What was measured:
[1] = Cytotoxicity against human MGC803 cells after 48 hrs by MTT assay; format: functional, cell-based, MGC-803
Method in brief: (§1)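 Tumor cells in log phase in RPMI 1640 + 10% FBS, seeded at 3×10^4 cells mL-1 and incubated 24 h (37 °C, 5% CO2). Test samples added at pre-set concentrations (6 wells each), doxorubicin as reference; 48 h exposure. MTT (2.5 mg·mL-1 in PBS) added for 4 h, formazan dissolved in DMSO, A570 read.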

[2] = molecular target: Telomerase reverse transcriptase (Homo sapiens, UniProt O14746); assay: Inhibition of telomerase in human MGC-803 cells after 24 hrs by TRAP-PCR-ELISA assay; format: cell-based
Method in brief: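 Cells lysed in RIPA on ice for 30 min; extract incubated with TRAP mix at 25 °C for 30 min, then 35 PCR cycles. Products hybridized to DIG probe, captured on streptavidin, detected with peroxidase anti-DIG at 490 nm; mean±SD.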

[3] = Cytotoxicity against human PC3 cells after 48 hrs by MTT assay; format: functional, cell-based, PC-3; method in brief: as §1
Bcap37 = assay: Cytotoxicity against human Bcap37 cells after 48 hrs by MTT assay; format: functional, cell-based; method in brief: as §1
HepG2 = assay: Cytotoxicity against human HepG2 cells after 48 hrs by MTT assay; format: functional, cell-based; method in brief: as §1
[4] = Homo sapiens, MGC-803, 48 h, read-out: IC50
[5] = Homo sapiens, PC-3, 48 h, read-out: IC50
[6] = Homo sapiens, Bcap37, 48 h, read-out: IC50
[7] = Homo sapiens, HepG2, 48 h, read-out: IC50

Chain of Telomerase reverse transcriptase (O14746 whole entry): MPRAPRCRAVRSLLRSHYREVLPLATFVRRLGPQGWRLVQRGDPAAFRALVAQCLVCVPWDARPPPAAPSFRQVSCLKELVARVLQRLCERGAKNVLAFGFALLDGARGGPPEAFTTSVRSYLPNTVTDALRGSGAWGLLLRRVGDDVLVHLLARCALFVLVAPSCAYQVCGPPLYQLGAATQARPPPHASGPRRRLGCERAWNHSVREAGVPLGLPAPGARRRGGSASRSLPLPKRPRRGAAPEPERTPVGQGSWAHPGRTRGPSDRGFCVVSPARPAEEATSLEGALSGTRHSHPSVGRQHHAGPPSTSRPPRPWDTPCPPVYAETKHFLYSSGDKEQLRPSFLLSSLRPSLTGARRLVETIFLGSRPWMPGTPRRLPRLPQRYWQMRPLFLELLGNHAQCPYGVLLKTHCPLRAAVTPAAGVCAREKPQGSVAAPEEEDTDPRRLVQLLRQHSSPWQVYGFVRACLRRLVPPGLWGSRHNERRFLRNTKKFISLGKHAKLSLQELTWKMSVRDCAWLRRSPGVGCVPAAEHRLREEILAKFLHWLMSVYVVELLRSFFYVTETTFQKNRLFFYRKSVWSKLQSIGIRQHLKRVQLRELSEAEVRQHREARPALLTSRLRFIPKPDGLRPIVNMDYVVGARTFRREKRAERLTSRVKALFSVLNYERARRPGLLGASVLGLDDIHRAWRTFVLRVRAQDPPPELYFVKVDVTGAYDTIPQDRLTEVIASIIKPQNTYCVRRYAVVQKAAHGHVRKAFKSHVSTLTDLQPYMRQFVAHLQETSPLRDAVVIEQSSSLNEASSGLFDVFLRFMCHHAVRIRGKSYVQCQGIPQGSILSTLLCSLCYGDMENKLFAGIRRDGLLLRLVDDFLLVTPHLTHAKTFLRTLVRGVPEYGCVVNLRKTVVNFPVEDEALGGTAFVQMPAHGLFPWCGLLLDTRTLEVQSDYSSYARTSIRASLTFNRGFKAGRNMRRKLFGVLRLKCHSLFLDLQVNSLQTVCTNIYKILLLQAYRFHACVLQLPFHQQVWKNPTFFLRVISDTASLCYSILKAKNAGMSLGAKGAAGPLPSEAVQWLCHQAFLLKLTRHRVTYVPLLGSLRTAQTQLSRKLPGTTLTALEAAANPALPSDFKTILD

Compound	IC50 [1, 4] [µM]	IC50 [2] [µM]	IC50 [3, 5] [µM]	IC50 (Bcap37; [6]) [µM]	IC50 (HepG2; [7]) [µM]	IC50 ([1]; mgc-803)	IC50 ([3]; pc-3)	IC50 (HepG2; hepg2)	IC50 (Bcap37; bcap37)
O=C(c1ccccc1Cl)N1N=C(c2cc3ccccc3oc2=O)CC1c1ccccc1 (stereo not drawn)	6.64	13.1	6.37	9.3	5.44	–	–	–	–
CC(=O)Oc1ccccc1C1CC(C)=NN1C(=O)CN1CCCCC1 (stereo not drawn)	4.89	2.12	4.07	12.8	19	–	–	–	–
CC1=NN(C(=O)c2ccc(C)cc2)C(c2ccccc2O)C1 (stereo not drawn)	26.3	–	40.6	9.97	11.3	–	–	–	–
CC1=NN(C(=O)CN2CCN(C(=O)OC(C)(C)C)CC2)C(c2ccccc2O)C1 (stereo not drawn)	17.6	6.77	3.44	6.74	5	–	–	–	–
CC1=NN(C(=O)c2ccc([N+](=O)[O-])cc2)C(c2ccccc2O)C1 (stereo not drawn)	50	–	36.6	45.2	30.1	–	–	–	–
Cc1ccc(C(=O)N2N=C(c3cc4ccccc4oc3=O)CC2c2ccccc2)cc1 (stereo not drawn)	31.3	–	13.2	26.1	52.3	–	–	–	–
O=C(CN1CCC(Cl)CC1)N1N=C(c2cc3ccccc3oc2=O)CC1c1ccccc1 (stereo not drawn)	–	57.8	–	24.2	–	Not Active	Not Active	Not Active	–
O=C(CNC1CCCCC1)N1N=C(c2cc3ccccc3oc2=O)CC1c1ccccc1 (stereo not drawn)	26.4	–	48.5	38.3	34.4	–	–	–	–
CC1=NN(C(=O)COc2ccc(Cl)cc2)C(c2cc(Br)ccc2O)C1 (stereo not drawn)	23.6	–	49	36.8	–	–	–	Not Active	–
CC1=NN(C(=O)CN2CC(C)CC(C)C2)C(c2ccccc2O)C1 (stereo not drawn)	30.7	–	36.4	20.9	51.9	–	–	–	–
CCN(CC)CC(=O)N1N=C(C)CC1c1ccccc1O (stereo not drawn)	39.8	–	25.9	45.7	51.6	–	–	–	–
CC1=NN(C(=O)c2ccc(C)cc2)C(c2cc(Br)cc(Br)c2O)C1 (stereo not drawn)	56.5	–	41.2	–	–	–	–	Not Active	Not Active
CC1=NN(C(=O)CCc2ccccc2)C(c2cc(Br)cc(Br)c2O)C1 (stereo not drawn)	17.1	–	11.3	27.2	9.17	–	–	–	–
CC1=NN(C(=O)CN(C(C)C)C(C)C)C(c2ccccc2O)C1 (stereo not drawn)	31.2	–	32.3	4.96	15.1	–	–	–	–
CC1=NN(C(=O)COc2ccc(Cl)cc2)C(c2cc(Br)cc(Br)c2O)C1 (stereo not drawn)	50	–	40.2	46.3	–	–	–	Not Active	–
CC1=NN(C(=O)c2ccccc2Cl)C(c2ccccc2O)C1 (stereo not drawn)	18.3	–	42.5	30.2	25.2	–	–	–	–
CC1=NN(C(=O)CN(CC(C)C)CC(C)C)C(c2ccccc2O)C1 (stereo not drawn)	30	–	32.2	40.5	49.2	–	–	–	–
O=C(CN1CCCC1)N1N=C(c2cc3ccccc3oc2=O)CC1c1ccccc1 (stereo not drawn)	–	–	50.2	–	44.3	Not Active	–	–	Not Active
CCC(=O)N1N=C(C)CC1c1cc(Br)ccc1O (stereo not drawn)	50.3	–	37.8	20.8	–	–	–	Not Active	–
O=C(CNC1CC1)N1N=C(c2cc3ccccc3oc2=O)CC1c1ccccc1 (stereo not drawn)	–	–	28.5	–	–	Not Active	–	Not Active	Not Active
CC(=O)Oc1ccccc1C1CC(C)=NN1C(=O)CN(C(C)C)C(C)C (stereo not drawn)	20.1	–	24.5	19.4	34.1	–	–	–	–
CC1CC(C)CN(CC(=O)N2N=C(c3cc4ccccc4oc3=O)CC2c2ccccc2)C1 (stereo not drawn)	–	–	–	–	–	Not Active	Not Active	Not Active	Not Active
CC1=NN(C(=O)CN2CCCC(C)C2)C(c2ccccc2O)C1 (stereo not drawn)	42.9	–	35.5	35.6	17.9	–	–	–	–
CC1=NN(C(=O)CCc2ccccc2)C(c2cc(Br)ccc2O)C1 (stereo not drawn)	21.2	–	16.2	41.3	17.9	–	–	–	–
CC(C)(C)OC(=O)N1CCN(CC(=O)N2N=C(c3cc4ccccc4oc3=O)CC2c2ccccc2)CC1 (stereo not drawn)	–	–	36.4	29.7	28.4	Not Active	–	–	–
CC1=NN(C(=O)CN2CCC(Cl)CC2)C(c2ccccc2O)C1 (stereo not drawn)	30.3	–	34.8	28.6	42.1	–	–	–	–

— ChEMBL document CHEMBL3785019, “Dihydropyrazole derivatives as telomerase inhibitors: Structure-based design, synthesis, SAR and anticancer evaluation in vitro and in vivo” (Eur J Med Chem, 2016)
